≈ marks a conversion by molar mass, not a printed value.
Assays:
Format in all cases: functional
Klebsiella pneumoniae = assay: In vitro antimicrobial activity against strain Klebsiella pneumoniae 9664
Outline: (§1)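 MICs by serial 2-fold broth dilution in nutrient broth. Inoculum adjusted to 10^6 CFU/mL, with compounds tested from 0.0005 to 250 μg/mL. Plates incubated 18 h at 37 °C. MIC taken as the lowest concentration preventing visible bacterial growth.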

Escherichia coli = assay: In vitro antimicrobial activity against strain Escherichia coli 15119; outline: as §1
Streptococcus pneumoniae = assay: In vitro antimicrobial activity against strain Streptococcus pneumoniae 9585; outline: as §1
Pseudomonas aeruginosa = assay: In vitro antimicrobial activity against strain Pseudomonas aeruginosa 9843; outline: as §1
Proteus mirabilis = assay: In vitro antimicrobial activity against strain Proteus mirabilis 9900; outline: as §1
Enterobacter cloacae = assay: In vitro antimicrobial activity against strain Enterobacter cloacae 9656
Staphylococcus aureus = assay: In vitro antimicrobial activity against strain Staphylococcus aureus 9537; outline: as §1
Morganella morganii = assay: In vitro antimicrobial activity against strain Morganella morganii 15153; outline: as §1
Enterococcus faecalis = assay: In vitro antimicrobial activity against strain Enterococcus faecalis 9809; outline: as §1

SMILES | MIC (Klebsiella pneumoniae) [µg/mL] | MIC (Escherichia coli) [µg/mL] | MIC (Streptococcus pneumoniae) [µg/mL] | MIC (Pseudomonas aeruginosa) [µg/mL] | MIC (Proteus mirabilis) [µg/mL] | MIC (Enterobacter cloacae) [µg/mL] | MIC (Staphylococcus aureus) [µg/mL] | MIC (Morganella morganii) [µg/mL] | MIC (Enterococcus faecalis) [µg/mL]
NC1CCN(c2cc3c(cc2F)c(=O)c(C(=O)O)cn3C2CC2)C1 (stereo not given) | 0.03 (≈ 0.0905 µM) | 0.004 (≈ 0.0121 µM) | 0.13 (≈ 0.392 µM) | 0.25 (≈ 0.754 µM) | 0.03 (≈ 0.0905 µM) | 0.004 (≈ 0.0121 µM) | 0.03 (≈ 0.0905 µM) | 0.016 (≈ 0.0483 µM) | 0.25 (≈ 0.754 µM)
NC1CCN(c2cc(F)c3c(=O)c(C(=O)O)cn(C4CC4)c3c2F)C1 (stereo not given) | 0.13 (≈ 0.372 µM) | 0.06 (≈ 0.172 µM) | 4 (≈ 11.5 µM) | 2 (≈ 5.73 µM) | 0.13 (≈ 0.372 µM) | 0.06 (≈ 0.172 µM) | 0.13 (≈ 0.372 µM) | 0.06 (≈ 0.172 µM) | 4 (≈ 11.5 µM)
NC1CCN(c2ccc3c(=O)c(C(=O)O)cn(C4CC4)c3c2F)C1 (stereo not given) | 0.016 (≈ 0.0483 µM) | 0.008 (≈ 0.0241 µM) | 0.5 (≈ 1.51 µM) | 0.25 (≈ 0.754 µM) | 0.03 (≈ 0.0905 µM) | 0.03 (≈ 0.0905 µM) | 0.03 (≈ 0.0905 µM) | 0.016 (≈ 0.0483 µM) | 0.25 (≈ 0.754 µM)
O=C(O)c1cn(C2CC2)c2cc(N3CCNCC3)c(F)cc2c1=O [CIPROFLOXACIN] | 0.06 (≈ 0.181 µM) | – | 0.25 (≈ 0.754 µM) | – | 0.008 (≈ 0.0241 µM) | – | 0.06 (≈ 0.181 µM) | 0.08 (≈ 0.241 µM) | 0.5 (≈ 1.51 µM)

Other lines, results leading:

MIC (Klebsiella pneumoniae) [µg/mL] | MIC (Escherichia coli) [µg/mL] | MIC (Streptococcus pneumoniae) [µg/mL] | MIC (Pseudomonas aeruginosa) [µg/mL] | MIC (Proteus mirabilis) [µg/mL] | MIC (Enterobacter cloacae) [µg/mL] | MIC (Staphylococcus aureus) [µg/mL] | MIC (Morganella morganii) [µg/mL] | MIC (Enterococcus faecalis) [µg/mL] | SMILES
0.03 (≈ 0.0859 µM) | 0.008 (≈ 0.0229 µM) | 0.03 (≈ 0.0859 µM) | 0.13 (≈ 0.372 µM) | 0.016 (≈ 0.0458 µM) | 0.016 (≈ 0.0458 µM) | 0.008 (≈ 0.0229 µM) | 0.016 (≈ 0.0458 µM) | 2 (≈ 5.73 µM) | NC1CCN(c2c(F)cc3c(=O)c(C(=O)O)cn(C4CC4)c3c2F)C1 (stereo not given)
0.06 (≈ 0.191 µM) | 0.008 (≈ 0.0255 µM) | 2 (≈ 6.38 µM) | 0.5 (≈ 1.6 µM) | 0.13 (≈ 0.415 µM) | 0.13 (≈ 0.415 µM) | 0.25 (≈ 0.798 µM) | 0.13 (≈ 0.415 µM) | 4 (≈ 12.8 µM) | NC1CCN(c2ccc3c(=O)c(C(=O)O)cn(C4CC4)c3c2)C1 (stereo not given)
0.5 (≈ 1.51 µM) | 0.13 (≈ 0.392 µM) | 4 (≈ 12.1 µM) | 4 (≈ 12.1 µM) | 0.5 (≈ 1.51 µM) | 0.13 (≈ 0.392 µM) | 1 (≈ 3.02 µM) | 0.25 (≈ 0.754 µM) | 16 (≈ 48.3 µM) | NC1CCN(c2cc(F)c3c(=O)c(C(=O)O)cn(C4CC4)c3c2)C1 (stereo not given)

From ChEMBL document CHEMBL1126020, “Potent non-6-fluoro-substituted quinolone antibacterials: synthesis and biological activity” (1992)
